For orientation: MIC means the least concentration at which growth counts as inhibited.

From ChEMBL document CHEMBL1944562, “Design, synthesis of some new (2-aminothiazol-4-yl)methylester derivatives as possible antimicrobial and antitubercular agents” (2012) come the findings set out here.

Common to all, as to type: functional
Assay [1] relates to Bacillus subtilis. The assay is described as follows: Antibacterial activity against Bacillus subtilis after 16 to 18 hrs by […].
Assay [2] has as its system Aspergillus flavus. Kind of assay: Antifungal activity against Aspergillus flavus NCIM N0.524 after 3 to 4 days by serial plate dilution method.
The test system of assay [3] is Pseudomonas aeruginosa. Kind of assay: Antibacterial activity against Pseudomonas aeruginosa ATCC 27853 at MIC after 3 to 4 days. In a few lines: (§1)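 Agar well diffusion on seeded agar plates, 20 mL agar per dish, dried 1 h at 37 °C. Wells punched and loaded with test compound in DMSO at its MIC. DMSO-only control. Plates run in triplicate and kept 3-4 days at 37 °C. Inhibition zone diameter measured.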

The subject of assay [4] is Mycobacterium tuberculosis. Kind of assay: Antitubercular activity against Mycobacterium tuberculosis H37Rv assessed as growth inhibition after 7 days by resazurin assay. In a few lines:
(§2)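 M. tuberculosis H37Rv ATCC 27294 grown in Middlebrook 7H9 broth with 10% OADC and adjusted to McFarland 2. Culture was diluted 1:4 into fresh medium. Compounds came from 2 mg/mL DMF stocks, screened first at 1, 10 and 100, then at 0.3125–5. DMF-only controls were included. After 7 days at 37 °C, 0.01% resazurin was added; a blue-to-pink change marked growth, and the MIC was read.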
A general note: The colour change of resazurin is a common sign of viable cells or microbes.

The test system of assay [5] is Pseudomonas aeruginosa. Kind of assay: Antibacterial activity against Pseudomonas aeruginosa ATCC 27853 after 16 to 18 hrs by […].
For assay [6], the system named is Aspergillus fumigatus. The assay is described as follows: Antifungal activity against Aspergillus fumigatus NCIM N0.902 after 3 to 4 days by serial plate dilution method.
For assay [7], the system named is Mycolicibacterium fortuitum. The assay is described as follows: Antitubercular activity against Mycobacterium fortuitum ATCC 19542 after 7 days by resazurin assay. The note with it: ATCC 19542, 168 h. In a few lines: (§3)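 Middlebrook 7H9 broth with 10% OADC, culture adjusted to McFarland 2. 50 µL culture added to 150 µL fresh medium. Stocks at 2 mg/mL in DMF, tested first at 1, 10 and 100 µg/mL, then at 0.3125-5 µg/mL. DMF controls. After 7 days at 37 °C, 0.01% resazurin added. Blue-to-pink change read for MIC.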

Assay [8] concerns Escherichia coli. Kind of assay: Antibacterial activity against Escherichia coli ATCC 25922 after 16 to 18 hrs by […].
Assay [9] relates to Aspergillus fumigatus. Kind of assay: Antifungal activity against Aspergillus fumigatus NCIM N0.902 at MIC after 3 to 4 days. The essentials: (§4)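 Fungal suspension made by transferring a loopful of culture to 3 mL saline and seeding agar plates, 20 mL agar per dish, dried 1 h at 37 °C. Punched wells loaded with test compound in DMSO at its MIC. DMSO-only control. Triplicate plates held 3-4 days at 37 °C. Inhibition zone diameter measured.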

Assay [10] deals with Staphylococcus aureus. The assay is described as follows: Antibacterial activity against Staphylococcus aureus ATCC 25923 after 16 to 18 hrs by serial plate dilution method.
The test system of assay [11] is Staphylococcus aureus. Kind of assay: Antibacterial activity against Staphylococcus aureus ATCC 25923 at […] after 3 to 4 days. The essentials:
as §1

Assay [12] concerns Klebsiella pneumoniae. The assay is described as follows: Antibacterial activity against Klebsiella pneumoniae at MIC after 3 to 4 days. In a few lines: as §1
In assay [13] the test system is Bacillus subtilis. Kind of assay: Antibacterial activity against Bacillus subtilis at MIC after 3 to 4 days. In a few lines:
as §1

Assay [14] concerns Talaromyces marneffei. Kind of assay: Antifungal activity against Penicillium marneffei at MIC after 3 to 4 days. In a few lines: as §4
For assay [15], the system named is Klebsiella pneumoniae. Kind of assay: Antibacterial activity against Klebsiella pneumoniae after 16 to 18 hrs by […].
Assay [16] concerns Talaromyces marneffei. The assay is described as follows: Antifungal activity against Penicillium marneffei after 3 to 4 days by serial plate dilution method.
Assay [17] deals with Candida albicans. Kind of assay: Antifungal activity against Candida albicans after 3 to 4 days by serial plate dilution method.
Assay [18] relates to Escherichia coli. Kind of assay: Antibacterial activity against Escherichia coli ATCC 25922 at MIC after 3 to 4 days. The essentials: as §1
Assay [19] has as its system Trichophyton mentagrophytes. Kind of assay: Antifungal activity against Trichophyton mentagrophytes at MIC after 3 to 4 days. In a few lines: as §4
Assay [20] deals with Mycolicibacterium smegmatis. The assay is described as follows: Antitubercular activity against Mycobacterium smegmatis ATCC 19420 after 7 days by resazurin assay. Particulars: ATCC 19420, 168 h. The essentials:
as §3

Assay [21] has as its system Candida albicans. The assay is described as follows: Antifungal activity against Candida albicans at MIC after 3 to 4 days. In a few lines:
as §4

In assay [22] the test system is Trichophyton mentagrophytes. The assay is described as follows: Antifungal activity against Trichophyton mentagrophytes after 3 to 4 days by serial plate dilution method.
Assay [23] concerns Aspergillus flavus. Kind of assay: Antifungal activity against Aspergillus flavus NCIM N0.524 at MIC after 3 to 4 days. The essentials: as §4
In assay [24] the test system is Mycobacterium tuberculosis. The assay is described as follows: Antitubercular activity against Mycobacterium tuberculosis H37Rv after 7 days by resazurin assay. Particulars: 168 h. In a few lines: as §2

Structures are written as SMILES. In brackets after ≈: the same amount, converted by molar mass.

Take `Nc1nc(COC(=O)C2(c3ccc(Cl)cc3)CC2)cs1`: the MIC was 12.5 µg/mL (≈ 40.5 µM) with Bacillus subtilis [1]; 25 µg/mL (≈ 81 µM) with Aspergillus flavus [2]; 12.5 µg/mL (≈ 40.5 µM) in the assay on Pseudomonas aeruginosa [5]; 25 µg/mL (≈ 81 µM) in the assay with Aspergillus fumigatus [6]; 1.25 µg/mL (≈ 4.05 µM) in assay [7]; 6.25 µg/mL (≈ 20.2 µM) against Escherichia coli [8]. For the same molecule, the MIC was found to be 12.5 µg/mL (≈ 40.5 µM) against Staphylococcus aureus [10]; 6.25 µg/mL (≈ 20.2 µM) with Klebsiella pneumoniae [15]; 25 µg/mL (≈ 81 µM) with Talaromyces marneffei [16]; 25 µg/mL (≈ 81 µM) against Candida albicans [17]; 1 µg/mL (≈ 3.24 µM) in assay [20]; 25 µg/mL (≈ 81 µM) in assay [22]. For the same molecule, 1 µg/mL (≈ 3.24 µM) was the least that counted as inhibitory in assay [24] (MIC). The “diameter of the inhibition zone (DIZ)” value is listed as 11 mm with Pseudomonas aeruginosa [3]; below 10 mm in the assay with Aspergillus fumigatus [9]; 11 mm in the assay on Staphylococcus aureus [11]; 16 mm in the assay on Klebsiella pneumoniae [12]; 11 mm in the assay on Bacillus subtilis [13]; below 10 mm in the assay on Talaromyces marneffei [14]. In addition, the “diameter of the inhibition zone (DIZ)” value in the assay with Escherichia coli [18] was 16 mm; in [19], below 10 mm; with Candida albicans [21], below 10 mm; in the assay on Aspergillus flavus [23], below 10 mm. In addition, the “growth inhibition (GI)” value in [4] came to 90%.
Consider `Nc1nc(COC(=O)Cc2cccc(C(F)(F)F)c2)cs1`, for which the minimum inhibitory concentration (MIC) is 6.25 µg/mL (≈ 19.8 µM) in the assay with Bacillus subtilis [1]; 12.5 µg/mL (≈ 39.5 µM) against Aspergillus flavus [2]; 6.25 µg/mL (≈ 19.8 µM) against Pseudomonas aeruginosa [5]; 12.5 µg/mL (≈ 39.5 µM) in the assay on Aspergillus fumigatus [6]; 10 µg/mL (≈ 31.6 µM) in [7]; 6.25 µg/mL (≈ 19.8 µM) in the assay on Escherichia coli [8]. Moreover, the minimal inhibitory concentration (MIC) turned out to be 6.25 µg/mL (≈ 19.8 µM) with Staphylococcus aureus [10]; 12.5 µg/mL (≈ 39.5 µM) against Klebsiella pneumoniae [15]; 25 µg/mL (≈ 79 µM) in the assay on Talaromyces marneffei [16]; 25 µg/mL (≈ 79 µM) in the assay on Candida albicans [17]; 10 µg/mL (≈ 31.6 µM) in [20]; 12.5 µg/mL (≈ 39.5 µM) in assay [22]. Further, in [24], the minimum inhibitory concentration (MIC) was 0.625 µg/mL (≈ 1.98 µM). For the same molecule, the “diameter of the inhibition zone (DIZ)” value in the assay on Pseudomonas aeruginosa [3] was 16 mm; in the assay on Aspergillus fumigatus [9], 11 mm; in the assay with Staphylococcus aureus [11], 16 mm; with Klebsiella pneumoniae [12], 11 mm; in the assay on Bacillus subtilis [13] it was 16 mm; in the assay with Talaromyces marneffei [14] it was below 10 mm. The “diameter of the inhibition zone (DIZ)” value is listed as 16 mm in the assay on Escherichia coli [18], 11 mm in [19], below 10 mm with Candida albicans [21] and 11 mm with Aspergillus flavus [23]. Moreover, the “growth inhibition (GI)” value in assay [4] was found to be 95%.
As for `Cc1cc(C2CCCCC2)n(O)c(=O)c1.NCCO` [CICLOPIROX OLAMINE], the minimum inhibitory concentration (MIC) (in the assay with Aspergillus flavus [2]; against Aspergillus fumigatus [6]; in the assay with Talaromyces marneffei [16]; against Candida albicans [17]; in assay [22]) was 6.25 µg/mL each time. In addition, the “diameter of the inhibition zone (DIZ)” value is listed as 25 mm in the assay with Aspergillus fumigatus [9]; 20 mm in the assay on Talaromyces marneffei [14]; 27 mm in [19]; 20 mm in the assay on Candida albicans [21]; 25 mm in the assay on Aspergillus flavus [23].
Take `O=C(O)c1cn(C2CC2)c2cc(N3CCNCC3)c(F)cc2c1=O` [CIPROFLOXACIN]: the minimal inhibitory concentration (MIC) is 1.56 µg/mL (≈ 4.71 µM) against Bacillus subtilis [1] and 6.25 µg/mL (≈ 18.9 µM) with Klebsiella pneumoniae [15]. The “diameter of the inhibition zone (DIZ)” value in the assay with Pseudomonas aeruginosa [3] turned out to be 16 mm; with Staphylococcus aureus [11], 22 mm; in the assay on Klebsiella pneumoniae [12], 23 mm; with Bacillus subtilis [13], 21 mm; with Escherichia coli [18], 30 mm.
`NNC(=O)c1ccncc1` [ISONIAZID]: the “growth inhibition (GI)” value in assay [4] is 95%. Also, the MIC was 12.5 µg/mL (≈ 91.1 µM) in assay [7], 50 µg/mL (≈ 365 µM) in [20] and 0.7 µg/mL (≈ 5.1 µM) in assay [24].
Take `CO[C@H]1/C=C/O[C@@]2(C)Oc3c(C)c(O)c4c(O)c(c(/C=N/N5CCN(C)CC5)c(O)c4c3C2=O)NC(=O)/C(C)=C\C=C\[C@H](C)[C@H](O)[C@@H](C)[C@@H](O)[C@@H](C)[C@H](OC(C)=O)[C@@H]1C` [RIFAMPIN]: the “growth inhibition (GI)” value in assay [4] was determined as 95%. The figures for the MIC in assay [7], in assay [20] and in assay [24] were 1.5 µg/mL (≈ 1.82 µM), 1.5 µg/mL (≈ 1.82 µM) and 0.5 µg/mL (≈ 0.608 µM), respectively.
